Experimental data published in ChEMBL document CHEMBL4396876, “Antisulfatase, Osteogenic, and Anticancer Activities of Steroid Sulfatase Inhibitor EO-33 in Mice” (J Med Chem, 2019).

Experiments:
[1] = Plasma concentration in Balb/c mouse at 10 mg/kg, sc administered as single dose using MC/EtOH formulation measured after 24 hrs by LC-MS/MS analysis; format: ADME, organism-based
In short: (§1)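 Female Balb/c mice, fasted 8 h with free water, given a single dose in 0.1 mL vehicle: EO-33 dissolved in EtOH, then aqueous 0.4% methylcellulose added to a final 8% EtOH. Sacrificed under isoflurane at 1, 3, 7, 12 and 24 h (2–3 mice/group). Cardiac blood collected into K-EDTA and plasma stored at −80 °C. LC-MS/MS on 100 µL plasma. AUC0-24h taken from the five time points.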

[2] = Plasma concentration in Balb/c mouse at 30 mg/kg, po administered via gavage as single dose using MC/EtOH formulation measured after 7 hrs by LC-MS/MS analysis; format: ADME, organism-based; in short: as §1
[3] = system: Mus musculus; assay: Estrogenic activity in ovariectomized Balb/c mouse assessed as stimulation of uterine weight at 30 mg/kg, sc administered once daily from day 2 to 10 using MC/EtOH formulation measured on day 11; format: organism-based; conditions: in vivo
In short: (§2)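 Female Balb/c mice (15–20 g) ovariectomized under isoflurane, 5/group. Inhibitor given SC in 0.1 mL MC:EtOH (92:8) on days 2–10. E1S (2 µg/mouse, BID) or E1 (0.06 µg/mouse, ID) given SC on days 5–10. Vehicle controls included. Uterus dissected and weighed on day 11. Means ± SEM.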

[4] = Toxicity in nu/nu Br athymic mouse xenografted with human […]-stimulated MCF7 cells assessed as effect on liver at 30 mg/kg, sc administered 6 days per week for […] using MC/EtOH formulation measured 3 hrs post-last dose by necropsy analysis; format: organism-based; conditions: in vivo
In short: (§3)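 MCF-7 cells (grown in DME-F12 with 5% FBS and 1 nM estradiol) inoculated SC at 4.1 x 10^6 cells in 30% Matrigel into both flanks of bilaterally ovariectomized nude mice, three days after surgery; E2S 50 µg/mouse SC three times weekly. Test agent SC 6 days/week in 0.1 mL MC:EtOH (92:8) for 28 days; vehicle-only controls. Mice weighed and killed 3 h after last dose; livers removed.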

[5] = AUC (0 to 24 hrs) in Balb/c mouse at 2 mg/kg, sc administered as single dose using MC/EtOH formulation by LC-MS/MS analysis; format: ADME, organism-based; set-up: dose 2 mg/kg, time < 24 hr, route subcutaneous; conditions: in vivo; in short: as §1
[6] = Plasma concentration in Balb/c mouse at 30 mg/kg, sc administered as single dose using MC/EtOH formulation measured after 24 hrs by LC-MS/MS analysis; format: ADME, organism-based; in short: as §1
[7] = AUC (0 to 24 hrs) in Balb/c mouse assessed as (4-(((furan-2-ylmethyl)((5-methylthiophen-2-yl)methyl)amino)methyl)phenyl)(7-hydroxy-3,4-dihydroisoquinolin-2(1H)-yl)methanone level at 30 mg/kg, sc administered as single dose using MC/EtOH formulation by LC-MS/MS analysis; format: ADME, organism-based; set-up: time < 24 hr, dose 30 mg/kg, route subcutaneous; conditions: in vivo
[8] = Plasma concentration in Balb/c mouse at 30 mg/kg, po administered via gavage as single dose using SO/DMSO formulation measured after 7 hrs by LC-MS/MS analysis; format: ADME, organism-based
In short: (§4)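 Female Balb/c mice, fasted 8 h, given a single dose in 0.1 mL of PG or sunflower oil holding a final 8% DMSO. Sacrificed under isoflurane at 7 h (2–3 mice/group). Cardiac blood collected into K-EDTA and plasma analysed by LC-MS/MS.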

[9] = Toxicity in nu/nu Br athymic mouse xenografted with human […]-stimulated MCF7 cells assessed as effect on kidneys at 30 mg/kg, sc administered 6 days per week […] using MC/EtOH formulation measured 3 hrs post-last dose by necropsy analysis; format: organism-based; conditions: in vivo; in short: as §3
[10] = system: Mus musculus; assay: Estrogenic activity in ovariectomized-induced C57BL/6 mouse model of osteoporosis assessed as stimulation of uterus weight at 30 mg/kg, sc administered 6 days per week for 70 days using MC/EtOH formulation measured post last dose by necropsy analysis; format: ADME, organism-based; conditions: in vivo
[11] = Plasma concentration in Balb/c mouse at 30 mg/kg, po administered via gavage as single dose using MC/EtOH formulation measured after 3 hrs by LC-MS/MS analysis; format: ADME, organism-based; in short: as §1
[12] = Plasma concentration in Balb/c mouse at 30 mg/kg, sc administered as single dose using PG/DMSO formulation measured after 7 hrs by LC-MS/MS analysis; format: ADME, organism-based; in short: as §4
[13] = Hepatotoxicity in ovariectomized-induced C57BL/6 mouse model of osteoporosis assessed as effect on liver weight at 30 mg/kg, sc administered 6 days per week for 70 days using MC/EtOH formulation measured post last dose by necropsy analysis; format: toxicity, organism-based; conditions: in vivo
[14] = Toxicity in nu/nu Br athymic mouse xenografted with human […]-stimulated MCF7 cells assessed as effect on liver weight at 30 mg/kg, sc administered 6 days per week […] using MC/EtOH formulation measured 3 hrs post-last dose; format: organism-based; conditions: in vivo; in short: as §3
[15] = Plasma concentration in Balb/c mouse at 10 mg/kg, sc administered as single dose using MC/EtOH formulation measured after 3 hrs by LC-MS/MS analysis; format: ADME, organism-based; in short: as §1
[16] = Toxicity in nu/nu Br athymic mouse xenografted with human E2S-stimulated MCF7 cells assessed as whitish deposit at injection site at 30 mg/kg, sc administered 6 days per week for 28 days using MC/EtOH formulation by TLC analysis; conditions: in vivo
[17] = AUC (0 to 24 hrs) in Balb/c mouse at 10 mg/kg, sc administered as single dose using MC/EtOH formulation by LC-MS/MS analysis; format: ADME, organism-based; set-up: dose 10 mg/kg, time < 24 hr, route subcutaneous; conditions: in vivo; in short: as §1
[18] = system: Mus musculus; assay: In vivo inhibition of STS in ovariectomized Balb/c mouse assessed as reduction in E1S-stimulated uterus weight at 15 mg/kg, sc administered twice daily starting from day 2 to day 10 using MC/EtOH formulation and E1S addition on day 5 to 10 measured on day 11 relative to control; format: functional; in short: as §2
[19] = AUC (0 to 24 hrs) in Balb/c mouse at 30 mg/kg, po administered via gavage as single dose using MC/EtOH formulation by LC-MS/MS analysis; format: ADME, organism-based; set-up: time < 24 hr, dose 30 mg/kg, route oral; conditions: in vivo; in short: as §1
[20] = system: Mus musculus; assay: In vivo inhibition of STS in ovariectomized Balb/c mouse assessed as reduction in E1S-stimulated uterus weight at 30 mg/kg, sc administered once daily starting from day 2 to day 10 using MC/EtOH formulation and E1S addition on day 5 to 10 measured on day 11 relative to control; format: functional; in short: as §2
[21] = Plasma concentration in Balb/c mouse at 30 mg/kg, sc administered as single dose using MC/EtOH formulation measured after 3 hrs by LC-MS/MS analysis; format: ADME, organism-based; in short: as §1
[22] = AUC (0 to 24 hrs) in Balb/c mouse at 30 mg/kg, sc administered as single dose using MC/EtOH formulation by LC-MS/MS analysis; format: ADME, organism-based; set-up: dose 30 mg/kg, time < 24 hr, route subcutaneous; conditions: in vivo; in short: as §1
[23] = system: Mus musculus; assay: In vivo inhibition of STS in sc-dosed ovariectomized Balb/c mouse assessed as reduction in E1S-stimulated uterus weight administered twice daily starting from day 2 to day 10 using MC/EtOH formulation and E1S addition on day 5 to 10 measured on day 11; format: functional, organism-based; in short: as §2
[24] = Plasma concentration in Balb/c mouse at 10 mg/kg, sc administered as single dose using MC/EtOH formulation measured after 7 hrs by LC-MS/MS analysis; format: ADME, organism-based; in short: as §1

concentration at 24 h [1]: 2 ng/mL
concentration at 7 h [2]: 75 ng/mL
AUC(0-t) at 24 h [5]: 1130 ng·h/mL
concentration at 24 h [6]: 13 ng/mL
AUC [7]: 269 ng·h/mL
concentration at 7 h [8]: 49 ng/mL
concentration at 3 h [11]: 19 ng/mL
concentration at 7 h [12]: 381 ng/mL
concentration at 3 h [15]: 398 ng/mL
AUC(0-t) at 24 h [17]: 5200 ng·h/mL
AUC(0-t) at 24 h [19]: 878 ng·h/mL
concentration at 3 h [21]: 2190 ng/mL
AUC(0-t) at 24 h [22]: 13500 ng·h/mL
concentration at 7 h [24]: 15 ng/mL
Compound: Cc1ccc(CN(Cc2ccc(C(=O)N3CCc4ccc(OS(N)(=O)=O)cc4C3)cc2)Cc2ccco2)s1
Activity [3]: Non-Toxic
Activity [4]: Non-Toxic
Activity [9]: Non-Toxic
Activity [10]: Non-Toxic
Activity [13]: Non-Toxic
Activity [14]: Non-Toxic
Activity [16]: Toxic
inhibition in vivo at 15 mg/kg [18]: 49%
inhibition in vivo at 30 mg/kg [20]: 42%
inhibition [23]: Dose-dependent effect
